Measurements: paper PMC11827156 (Malaria Journal, 2025)
Where two headings read alike, the source gives them in different places.

Tests used:
Type in all cases: cell-based, Plasmodium falciparum
P. falciparum 3D7 [1] = conditions: 72 h; for IC50: asynchronous culture, 0.0019–2 µM, ± standard error of the mean; for reduction of P. falciparum parasitaemia by 50%: at the concentrations tested (0.0019–2 µM)
P. falciparum 3D7 [2] = conditions: 48 h; for effect on parasitaemia compared with the control: 2.5 nM compound alone
P. falciparum 3D7 [3] = test: Competition of TCAMS compounds; conditions: for effect on the increase in parasitaemia promoted by melatonin: 2.5 nM compound with 100 nM melatonin; for effect on the increase in parasitaemia promoted by melatonin / effect on the increase in parasitaemia promoted by serotonin: 48 h; for effect on the increase in parasitaemia promoted by serotonin: 2.5 nM compound with 250 nM serotonin; for classification on the serotonin/melatonin pathway in the parasite: from effects in presence and absence of serotonin or melatonin
Method in brief: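 Asynchronous P. falciparum 3D7 cultures (1% parasitaemia, 2% haematocrit) were given 2.5 nM test compound with or without 250 nM serotonin or 100 nM melatonin. Incubation was 48 h at 37 °C under mixed gas, with a DMSO solvent control. Cells were stained with SYBR Green-I (1:10,000) and MitoTracker Deep Red (50 nM) for 20 min at 37 °C, then parasitaemia was read by flow cytometry. Survival is relative to solvent; triplicate, 3 independent experiments.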

[4] = read-out: IC50 (nM) 3D7, Table 1
[5] = Plasmodium falciparum, 3D7, 72 h, read-out: IC50 (nM) 3D7, Table 1

O=C(/C=C/c1ccc(Cl)c(Cl)c1)Nc1cccc(CN2CCC(c3c[nH]c4ccc(O)cc34)CC2)c1 [TCMDC-139634, Oc1ccc2[nH]cc(C3CCN(Cc4cccc(NC(= O)\C = C\c5ccc(Cl)c(Cl)c5)c4)CC3)c2c1]
IC50 (P. falciparum 3D7 [1]; [4]): 346 ± 47.5 nM
effect on parasitaemia compared with the control (P. falciparum 3D7 [2]): induced a significant increase in parasitaemia
effect on the increase in parasitaemia promoted by melatonin (P. falciparum 3D7 [3]): could inhibit the increase in parasitaemia promoted by melatonin thoroughly
effect on the increase in parasitaemia promoted by serotonin (P. falciparum 3D7 [3]): able to inhibit the increase in parasitaemia
classification on the serotonin/melatonin pathway in the parasite (P. falciparum 3D7 [3]): potential partial agonists of this pathway in the parasite

COc1cc(C)nc2ccc(NC(=O)c3ccc(C(=O)Nc4ccc5nc(C)cc(OC)c5c4)cc3)cc12 [TCMDC-139502, COc1cc(C)nc2ccc(NC(= O)c3ccc(cc3)C(= O)Nc3ccc4nc(C)cc(OC)c4c3)cc12]
IC50 (P. falciparum 3D7 [1]; [4]): 98.2 ± 25.1 nM

Fc1ccc2[nH]c(-c3cccc(-c4ccc(CN5CCN(c6ccncc6)CC5)cc4)c3)nc2c1 [TCMDC-132918, OC(= O)C(F)(F)F.Fc1ccc2[nH]c(nc2c1)-c1cccc(c1)-c1ccc(CN2CCN(CC2)c2ccncc2)cc1]
IC50 (P. falciparum 3D7 [1]; [4]): 68.4 ± 6.93 nM

COc1cc2nc(NCCc3ccccc3)nc(NCCCc3ccccc3)c2cc1OC [TCMDC-135301, COc1cc2nc(NCCc3ccccc3)nc(NCCCc3ccccc3)c2cc1OC]
IC50 (P. falciparum 3D7 [1]; [5]): 434 ± 81.2 nM
effect on parasitaemia compared with the control (P. falciparum 3D7 [2]): induced a significant increase in parasitaemia
increase in parasitaemia (P. falciparum 3D7 [2]; 2.5 nM): 9.69%
effect on the increase in parasitaemia promoted by melatonin (P. falciparum 3D7 [3]): able to inhibit the increase in parasitaemia partially
effect on the increase in parasitaemia promoted by serotonin (P. falciparum 3D7 [3]): unable to prevent the effect of the neurotransmitter on P. falciparum parasitaemia

COc1ccc(C2CC(=O)C3=C(C2)NC(C)=C(C(=O)OC(C)C)C3c2cccc(O)c2)cc1OC (stereo not shown) [TCMDC-125636, COc1ccc(cc1OC)C1CC(= O)C2 = C(C1)NC(C) = C(C2c1cccc(O)c1)C(= O)OC(C)C]
IC50 (P. falciparum 3D7 [1]; [4]): 80.2 ± 18.9 nM

COc1ccc(NC(=O)[C@H](CC(C)C)Nc2cc(C)nc(NCCc3ccccc3)n2)cc1 [TCMDC-134778, OC(= O)C(F)(F)F.COc1ccc(NC(= O)[C@H](CC(C)C)Nc2cc(C)nc(NCCc3ccccc3)n2)cc1]
IC50 (P. falciparum 3D7 [1]; [4]): 497 ± 99.5 nM

COc1cc2nc(NCCc3ccccc3)nc(NCc3cnn(C)c3C)c2cc1OC [TCMDC-135459, COc1cc2nc(NCCc3ccccc3)nc(NCc3cnn(C)c3C)c2cc1OC]
IC50 (P. falciparum 3D7 [1]; [5]): 287 ± 24.2 nM
effect on parasitaemia compared with the control (P. falciparum 3D7 [2]): induced a significant increase in parasitaemia
effect on the increase in parasitaemia promoted by melatonin (P. falciparum 3D7 [3]): unable to block their effects on the erythrocyte cycle
effect on the increase in parasitaemia promoted by serotonin (P. falciparum 3D7 [3]): unable to prevent the effect of the neurotransmitter on P. falciparum parasitaemia

Cn1nccc1C(=O)NCCNCc1ccc(-c2ccc(-c3nc4cc(C(F)(F)F)ccc4[nH]3)s2)cc1 [TCMDC-133018, OC(= O)C(F)(F)F.Cn1nccc1C(= O)NCCNCc1ccc(cc1)-c1ccc(s1)-c1nc2cc(ccc2[nH]1)C(F)(F)F]
IC50 (P. falciparum 3D7 [1]; [4]): 284 ± 125 nM

CC[C@H](NC(=O)c1c(CC2CCN(CC(C)=O)CC2)c(-c2ccccc2)nc2ccccc12)c1ccccc1 [TCMDC-141946, CC[C@H](NC(= O)c1c(CC2CCN(CC(C) = O)CC2)c(nc2ccccc12)-c1ccccc1)c1ccccc1]
IC50 (P. falciparum 3D7 [1]; [4]): 215 ± 27.9 nM

O=C(NC1CCC(CN2CCC(c3c[nH]c4ccccc34)CC2)CC1)c1cc(-c2ccc(F)cc2F)ccc1O (stereo not shown) [TCMDC-139894, Oc1ccc(cc1C(= O)NC1CCC(CN2CCC(CC2)c2c[nH]c3ccccc23)CC1)-c1ccc(F)cc1F]
reduction of P. falciparum parasitaemia by 50% (P. falciparum 3D7 [1]): could not reduce P. falciparum parasitaemia by 50%

NCCc1c[nH]c2ccc(O)cc12 [Serotonin, serotonin, reference compound]
increase of P. falciparum parasitaemia compared with the control (P. falciparum 3D7 [2]; 250 nM): 11.86%

O=C1CCCN1CCCNCc1ccc(-c2ccc(-c3nc4cc(C(F)(F)F)ccc4[nH]3)s2)cc1 [TCMDC-132764, OC(= O)C(F)(F)F.FC(F)(F)c1ccc2[nH]c(nc2c1)-c1ccc(s1)-c1ccc(CNCCCN2CCCC2 = O)cc1]
IC50 (P. falciparum 3D7 [1]; [4]): 259 ± 49.4 nM

Cc1[nH]c2ccc(O)cc2c1C1CCN(CC2CCN(C(=O)/C=C/c3ccc(Cl)c(Cl)c3)CC2)CC1 [TCMDC-140219, Cc1[nH]c2ccc(O)cc2c1C1CCN(CC2CCN(CC2)C(= O)\C = C\c2ccc(Cl)c(Cl)c2)CC1]
IC50 (P. falciparum 3D7 [1]; [4]): 101 ± 22.9 nM
effect on parasitaemia compared with the control (P. falciparum 3D7 [2]): did not significantly affect parasitaemia compared with the control
effect on the increase in parasitaemia promoted by melatonin (P. falciparum 3D7 [3]): able to inhibit the increase in parasitaemia partially
effect on the increase in parasitaemia promoted by serotonin (P. falciparum 3D7 [3]): able to inhibit the increase in parasitaemia
classification on the serotonin/melatonin pathway in the parasite (P. falciparum 3D7 [3]): potential full antagonists of the pathway

CCCCCC(C)C(C)c1cc(O)c2c(c1)OC(C)(C)CC2(O)c1ccnn1C (stereo not shown) [TCMDC-131795, CCCCCC(C)C(C)c1cc(O)c2c(OC(C)(C)CC2(O)c2ccnn2C)c1]
IC50 (P. falciparum 3D7 [1]; [5]): 909 ± 65.1 nM

COc1cc(NC(=O)N2CCOC(CCN3CCC4(CCc5ccccc54)CC3)(c3ccc(Cl)c(Cl)c3)C2)cc(OC)c1 (stereo not shown) [TCMDC-135338, COc1cc(NC(= O)N2CCOC(CCN3CCC4(CCc5ccccc45)CC3)(C2)c2ccc(Cl)c(Cl)c2)cc(OC)c1]
IC50 (P. falciparum 3D7 [1]; [4]): 442 ± 78.8 nM

O=c1c(NCCCN(Cc2ccc(F)cc2)c2ccccn2)c(NCc2ccncc2)c1=O [TCMDC-142310, Fc1ccc(CN(CCCNc2c(NCc3ccncc3)c(= O)c2 = O)c2ccccn2)cc1]
IC50 (P. falciparum 3D7 [1]; [4]): 100 ± 23.6 nM
effect on parasitaemia compared with the control (P. falciparum 3D7 [2]): induced a significant increase in parasitaemia
effect on the increase in parasitaemia promoted by melatonin (P. falciparum 3D7 [3]): able to inhibit the increase in parasitaemia partially
effect on the increase in parasitaemia promoted by serotonin (P. falciparum 3D7 [3]): able to inhibit the increase in parasitaemia
classification on the serotonin/melatonin pathway in the parasite (P. falciparum 3D7 [3]): potential partial agonists of this pathway in the parasite

COc1cc(NC(=O)N2CCOC(CCN3CCC4(CCc5ccccc54)CC3)(c3ccc(Cl)c(Cl)c3)C2)cc(OC)c1OC (stereo not shown) [TCMDC-135346, COc1cc(NC(= O)N2CCOC(CCN3CCC4(CCc5ccccc45)CC3)(C2)c2ccc(Cl)c(Cl)c2)cc(OC)c1OC]
IC50 (P. falciparum 3D7 [1]; [4]): 75.5 ± 18.2 nM

Clc1ccc2nccc(N3CCC(CN4CCC(c5c[nH]c6ccccc56)CC4)CC3)c2c1 [TCMDC-134281, OC(= O)C(F)(F)F.Clc1ccc2nccc(N3CCC(CN4CCC(CC4)c4c[nH]c5ccccc45)CC3)c2c1]
IC50 (P. falciparum 3D7 [1]; [4]): 72.9 ± 10 nM

CCOc1ccc(C(=O)N2CCOC(CCN3CCC(c4ccccc4)CC3)(c3ccc(Cl)c(Cl)c3)C2)cc1 (stereo not shown) [TCMDC-135344, CCOc1ccc(cc1)C(= O)N1CCOC(CCN2CCC(CC2)c2ccccc2)(C1)c1ccc(Cl)c(Cl)c1]
IC50 (P. falciparum 3D7 [1]; [4]): 462 ± 185 nM

Cc1cc(NC(=O)NCCN2CCC(NC(=O)c3ccc(Cl)cc3)CC2)c2ccccc2n1 [TCMDC-136171, Cc1cc(NC(= O)NCCN2CCC(CC2)NC(= O)c2ccc(Cl)cc2)c2ccccc2n1]
IC50 (P. falciparum 3D7 [1]; [4]): 110 ± 46.2 nM

CCN(CCNc1nc(NCCc2cnc[nH]2)nc(N(CCC#N)Cc2ccccc2)n1)c1cccc(C)c1 [TCMDC-139258, CCN(CCNc1nc(NCCc2cnc[nH]2)nc(n1)N(CCC#N)Cc1ccccc1)c1cccc(C)c1]
IC50 (P. falciparum 3D7 [1]; [5]): 216 ± 15.4 nM

O=C(c1ccc(F)cc1)N1CCOC(CCN2CCC(c3ccccc3)CC2)(c2ccc(Cl)c(Cl)c2)C1 (stereo not shown) [TCMDC-135334, Fc1ccc(cc1)C(= O)N1CCOC(CCN2CCC(CC2)c2ccccc2)(C1)c1ccc(Cl)c(Cl)c1]
reduction of P. falciparum parasitaemia by 50% (P. falciparum 3D7 [1]): could not reduce P. falciparum parasitaemia by 50%

COc1cc2nc(NCCc3ccccc3)nc(NCc3cc(C)no3)c2cc1OC [TCMDC-135435, COc1cc2nc(NCCc3ccccc3)nc(NCc3cc(C)no3)c2cc1OC]
IC50 (P. falciparum 3D7 [1]; [5]): 734 ± 162 nM
effect on parasitaemia compared with the control (P. falciparum 3D7 [2]): did not significantly affect parasitaemia compared with the control
effect on the increase in parasitaemia promoted by melatonin (P. falciparum 3D7 [3]): able to inhibit the increase in parasitaemia partially
effect on the increase in parasitaemia promoted by serotonin (P. falciparum 3D7 [3]): unable to prevent the effect of the neurotransmitter on P. falciparum parasitaemia

O=C(/C=C/c1ccc(Cl)c(Cl)c1)N1CCC(CN2CCC(c3c[nH]c4ccc(O)cc34)CC2)CC1 [TCMDC-139786, Oc1ccc2[nH]cc(C3CCN(CC4CCN(CC4)C(= O)\C = C\c4ccc(Cl)c(Cl)c4)CC3)c2c1]
IC50 (P. falciparum 3D7 [1]; [4]): 138 ± 23.9 nM
effect on parasitaemia compared with the control (P. falciparum 3D7 [2]): induced a significant increase in parasitaemia
effect on the increase in parasitaemia promoted by melatonin (P. falciparum 3D7 [3]): could inhibit the increase in parasitaemia promoted by melatonin thoroughly
effect on the increase in parasitaemia promoted by serotonin (P. falciparum 3D7 [3]): partially inhibited the increase in parasitaemia promoted by serotonin
classification on the serotonin/melatonin pathway in the parasite (P. falciparum 3D7 [3]): potential partial agonists of this pathway in the parasite

O=C(Nc1ccccc1)N(Cc1cccc(-c2cccc(CNCc3ccc4c(c3)OCO4)c2)c1)C1CCN(Cc2ccccc2)CC1 [TCMDC-140590, OC(= O)C(F)(F)F.O = C(Nc1ccccc1)N(Cc1cccc(c1)c1cccc(CNCc2ccc3OCOc3c2)c1)C1CCN(Cc2ccccc2)CC1]
IC50 (P. falciparum 3D7 [1]; [4]): 285 ± 144 nM

COc1ccc(CN2C(=S)N(Cc3ccccc3)C(=O)C2CC(=O)Nc2ccccc2)cc1OC (stereo not shown) [TCMDC-123874, COc1ccc(CN2C(CC(= O)Nc3ccccc3)C(= O)N(Cc3ccccc3)C2 = S)cc1OC]
IC50 (P. falciparum 3D7 [1]; [4]): 759 ± 131 nM

COc1ccc2ncc(F)c([C@H](O)CN3CCC(NCc4ccc5c(c4)NC(=O)CO5)CC3)c2c1 [TCMDC-135829, Cl.COc1ccc2ncc(F)c([C@H](O)CN3CCC(CC3)NCc3ccc4OCC(= O)Nc4c3)c2c1]
IC50 (P. falciparum 3D7 [1]; [4]): 336 ± 176 nM

Brc1ccc(Nc2nc(NCc3ccccc3)c3ccccc3n2)cc1 [TCMDC-124574, Brc1ccc(Nc2nc(NCc3ccccc3)c3ccccc3n2)cc1]
IC50 (P. falciparum 3D7 [1]; [5]): 619 ± 213 nM

COc1ccc2[nH]cc(CCNC(C)=O)c2c1 [Melatonin, melatonin, reference compound]
increase of P. falciparum parasitaemia compared with the control (P. falciparum 3D7 [2]; 100 nM): 15.05%
